≈ marks a conversion by molar mass, not a printed value.
Assays:
[1] = target: P-gp (ABCB1) (Homo sapiens, UniProt P08183); assay: Substrate activity at P-gp (unknown origin) transfected in LLC-PK1 cells expressing human MDR1 gene assessed as efflux ratio of permeability across basolateral to apical membrane at 0.1 uM; type: ADME, cell-based
[2] = target: Isocitrate dehydrogenase [NADP] cytoplasmic (Homo sapiens, UniProt O75874, R132H); assay: Inhibition of IDH1 R132H mutant (unknown origin) assessed as reduction in NADPH consumption using alpha-KG as substrate incubated for 60 mins by Kinase-GLO reagent based assay
Chain of Isocitrate dehydrogenase [NADP] cytoplasmic (Homo sapiens, UniProt O75874, R132H) (O75874 2-414 R132H limits assumed): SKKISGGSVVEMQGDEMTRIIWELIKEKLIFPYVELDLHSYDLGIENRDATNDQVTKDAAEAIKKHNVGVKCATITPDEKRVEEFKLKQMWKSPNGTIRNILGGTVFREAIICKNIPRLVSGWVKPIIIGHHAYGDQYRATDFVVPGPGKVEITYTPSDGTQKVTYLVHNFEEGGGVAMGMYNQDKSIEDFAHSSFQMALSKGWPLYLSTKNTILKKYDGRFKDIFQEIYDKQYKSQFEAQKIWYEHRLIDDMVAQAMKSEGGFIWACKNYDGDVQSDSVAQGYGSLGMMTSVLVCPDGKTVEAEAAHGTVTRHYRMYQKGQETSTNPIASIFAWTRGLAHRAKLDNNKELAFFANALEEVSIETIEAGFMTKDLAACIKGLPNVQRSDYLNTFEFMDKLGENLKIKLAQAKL

[3] = system: MOG-G-UVW; assay: Antiproliferative activity against human MOG-G-UVW cells assessed as inhibition of cell proliferation incubated for 72 hrs by cell titer-Glo assay; type: functional, cell-based
[4] = Metabolic stability in human liver microsomes assessed as intrinsic clearance; type: ADME, Microsome; details: read-out: CLH
[5] = system: P-gp (Mdr1) (Rattus norvegicus); assay: Substrate activity at rat P-gp transfected in […]-MDR1 expressing Mdr1 gene assessed as efflux ratio of permeability across basolateral to apical membrane at 0.1 uM
[6] = target: Isocitrate dehydrogenase [NADP] cytoplasmic (Homo sapiens, UniProt O75874); assay: Inhibition of IDH1 (unknown origin)
Chain of Isocitrate dehydrogenase [NADP] cytoplasmic (Homo sapiens, UniProt O75874) (O75874 whole entry): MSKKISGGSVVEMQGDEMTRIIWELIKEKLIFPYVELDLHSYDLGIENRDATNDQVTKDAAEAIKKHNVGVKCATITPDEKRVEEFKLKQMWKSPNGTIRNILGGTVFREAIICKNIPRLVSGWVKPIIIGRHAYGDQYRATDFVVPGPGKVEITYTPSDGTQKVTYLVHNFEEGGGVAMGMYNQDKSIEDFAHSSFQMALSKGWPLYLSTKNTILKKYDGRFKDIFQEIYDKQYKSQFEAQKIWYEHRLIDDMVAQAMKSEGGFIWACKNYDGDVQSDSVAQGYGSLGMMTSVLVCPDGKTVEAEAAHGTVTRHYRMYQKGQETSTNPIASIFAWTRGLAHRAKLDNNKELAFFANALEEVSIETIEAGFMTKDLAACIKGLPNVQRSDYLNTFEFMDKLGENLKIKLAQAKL

[7] = target: Cytochrome P450 3A4 (Homo sapiens, UniProt P08684); assay: Inhibition of CYP3A4 (unknown origin); type: ADME
Chain of Cytochrome P450 3A4 (P08684 whole entry): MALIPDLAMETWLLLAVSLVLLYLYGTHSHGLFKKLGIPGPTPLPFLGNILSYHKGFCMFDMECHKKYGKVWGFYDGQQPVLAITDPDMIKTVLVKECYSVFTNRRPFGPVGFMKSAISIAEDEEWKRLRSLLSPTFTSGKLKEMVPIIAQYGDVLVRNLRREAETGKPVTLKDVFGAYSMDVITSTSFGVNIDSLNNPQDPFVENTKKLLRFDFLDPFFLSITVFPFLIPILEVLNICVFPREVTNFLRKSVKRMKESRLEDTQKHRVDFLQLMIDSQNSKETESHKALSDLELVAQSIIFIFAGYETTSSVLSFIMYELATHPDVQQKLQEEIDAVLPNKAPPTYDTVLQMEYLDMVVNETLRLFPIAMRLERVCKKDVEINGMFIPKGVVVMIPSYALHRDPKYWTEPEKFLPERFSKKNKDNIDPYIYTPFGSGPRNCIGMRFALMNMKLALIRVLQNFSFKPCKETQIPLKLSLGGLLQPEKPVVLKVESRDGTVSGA

[8] = target: T1, Nuclear receptor subfamily 1 group I member 2 (Homo sapiens, UniProt O75469); assay: Inhibition of PXR (unknown origin)
T1 sequence (O75469 whole entry): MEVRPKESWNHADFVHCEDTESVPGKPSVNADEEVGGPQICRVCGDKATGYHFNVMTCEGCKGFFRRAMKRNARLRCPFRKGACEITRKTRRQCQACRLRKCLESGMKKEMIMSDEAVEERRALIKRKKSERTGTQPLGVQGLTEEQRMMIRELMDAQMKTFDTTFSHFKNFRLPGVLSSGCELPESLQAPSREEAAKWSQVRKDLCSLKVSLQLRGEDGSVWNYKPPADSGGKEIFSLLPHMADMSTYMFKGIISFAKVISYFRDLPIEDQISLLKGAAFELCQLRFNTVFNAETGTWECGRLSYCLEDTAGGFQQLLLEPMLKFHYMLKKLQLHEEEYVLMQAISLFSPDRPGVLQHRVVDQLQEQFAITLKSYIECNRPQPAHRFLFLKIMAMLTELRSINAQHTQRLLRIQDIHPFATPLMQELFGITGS

[9] = target: T2, Isocitrate dehydrogenase [NADP], mitochondrial (Homo sapiens, UniProt P48735); assay: Inhibition of IDH2 (unknown origin)
T2 sequence (P48735 whole entry): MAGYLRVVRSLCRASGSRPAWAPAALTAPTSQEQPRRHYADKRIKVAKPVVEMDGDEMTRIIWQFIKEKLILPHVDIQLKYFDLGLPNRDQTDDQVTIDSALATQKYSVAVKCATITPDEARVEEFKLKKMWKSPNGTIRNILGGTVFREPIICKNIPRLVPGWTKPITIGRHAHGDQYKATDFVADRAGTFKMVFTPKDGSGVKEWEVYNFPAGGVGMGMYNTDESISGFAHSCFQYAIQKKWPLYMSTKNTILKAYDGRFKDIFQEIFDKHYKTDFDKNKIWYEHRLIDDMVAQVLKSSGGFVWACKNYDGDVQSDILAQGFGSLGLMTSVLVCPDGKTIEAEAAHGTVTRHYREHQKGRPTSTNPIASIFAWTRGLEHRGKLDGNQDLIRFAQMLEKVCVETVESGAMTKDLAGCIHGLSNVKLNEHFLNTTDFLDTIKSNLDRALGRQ

[10] = Drug metabolism in dog liver microsomes assessed as glutathione-adduct formation measured after 60 mins in presence of NADPH; type: ADME, Canis lupus familiaris, Microsome; details: 1 h
[11] = Distribution coefficient, logD of compound at pH 7.4 by HPLC analysis; type: physicochemical; details: octanol/water
[12] = Solubility of the compound at pH 2; type: physicochemical; details: buffer
[13] = Permeability of the compound in pig LLC-PK1 cells expressing MDR1; type: ADME, cell-based, Sus scrofa; details: read-out: permeability
[14] = Half life in dog at 2 mg/kg, iv measured up to 24 hrs by LC-MS/MS analysis; type: ADME, organism-based, Canis lupus familiaris; details: in vivo
Method in brief: (§1)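 Single-dose PK in rat and dog. Rat received 0.5 mg/kg IV and 1 mg/kg PO; dog received 2 mg/kg IV and 10 mg/kg PO. Parameters derived: terminal t1/2, Vd, clearance and oral bioavailability F.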

[15] = Half life in rat at 0.5 mg/kg, iv measured up to 24 hrs by LC-MS/MS analysis; type: ADME, organism-based; details: in vivo; method in brief: as §1
[16] = Clearance in dog at 2 mg/kg, iv measured up to 24 hrs by LC-MS/MS analysis; type: ADME, organism-based, Canis lupus familiaris; details: in vivo; method in brief: as §1
[17] = Volume of distribution in rat at 0.5 mg/kg, iv measured up to 24 hrs by LC-MS/MS analysis; type: ADME, organism-based; details: in vivo; method in brief: as §1
[18] = Solubility of the compound at pH 6.5; type: physicochemical; details: buffer
[19] = Volume of distribution in dog at 2 mg/kg, iv measured up to 24 hrs by LC-MS/MS analysis; type: ADME, organism-based, Canis lupus familiaris; details: in vivo; method in brief: as §1
[20] = Solubility of the compound at pH 7; type: physicochemical; details: buffer
[21] = Clearance in rat at 0.5 mg/kg, iv measured up to 24 hrs by LC-MS/MS analysis; type: ADME, organism-based; details: in vivo; method in brief: as §1
[22] = Oral bioavailability in dog 10 mg/kg measured up to 24 hrs by LC-MS/MS analysis; type: ADME, organism-based, Canis lupus familiaris; details: in vivo; method in brief: as §1
[23] = Oral bioavailability in rat 1 mg/kg measured up to 24 hrs by LC-MS/MS analysis; type: ADME, organism-based; details: in vivo; method in brief: as §1

Chain of P-gp (ABCB1) (P08183 whole entry): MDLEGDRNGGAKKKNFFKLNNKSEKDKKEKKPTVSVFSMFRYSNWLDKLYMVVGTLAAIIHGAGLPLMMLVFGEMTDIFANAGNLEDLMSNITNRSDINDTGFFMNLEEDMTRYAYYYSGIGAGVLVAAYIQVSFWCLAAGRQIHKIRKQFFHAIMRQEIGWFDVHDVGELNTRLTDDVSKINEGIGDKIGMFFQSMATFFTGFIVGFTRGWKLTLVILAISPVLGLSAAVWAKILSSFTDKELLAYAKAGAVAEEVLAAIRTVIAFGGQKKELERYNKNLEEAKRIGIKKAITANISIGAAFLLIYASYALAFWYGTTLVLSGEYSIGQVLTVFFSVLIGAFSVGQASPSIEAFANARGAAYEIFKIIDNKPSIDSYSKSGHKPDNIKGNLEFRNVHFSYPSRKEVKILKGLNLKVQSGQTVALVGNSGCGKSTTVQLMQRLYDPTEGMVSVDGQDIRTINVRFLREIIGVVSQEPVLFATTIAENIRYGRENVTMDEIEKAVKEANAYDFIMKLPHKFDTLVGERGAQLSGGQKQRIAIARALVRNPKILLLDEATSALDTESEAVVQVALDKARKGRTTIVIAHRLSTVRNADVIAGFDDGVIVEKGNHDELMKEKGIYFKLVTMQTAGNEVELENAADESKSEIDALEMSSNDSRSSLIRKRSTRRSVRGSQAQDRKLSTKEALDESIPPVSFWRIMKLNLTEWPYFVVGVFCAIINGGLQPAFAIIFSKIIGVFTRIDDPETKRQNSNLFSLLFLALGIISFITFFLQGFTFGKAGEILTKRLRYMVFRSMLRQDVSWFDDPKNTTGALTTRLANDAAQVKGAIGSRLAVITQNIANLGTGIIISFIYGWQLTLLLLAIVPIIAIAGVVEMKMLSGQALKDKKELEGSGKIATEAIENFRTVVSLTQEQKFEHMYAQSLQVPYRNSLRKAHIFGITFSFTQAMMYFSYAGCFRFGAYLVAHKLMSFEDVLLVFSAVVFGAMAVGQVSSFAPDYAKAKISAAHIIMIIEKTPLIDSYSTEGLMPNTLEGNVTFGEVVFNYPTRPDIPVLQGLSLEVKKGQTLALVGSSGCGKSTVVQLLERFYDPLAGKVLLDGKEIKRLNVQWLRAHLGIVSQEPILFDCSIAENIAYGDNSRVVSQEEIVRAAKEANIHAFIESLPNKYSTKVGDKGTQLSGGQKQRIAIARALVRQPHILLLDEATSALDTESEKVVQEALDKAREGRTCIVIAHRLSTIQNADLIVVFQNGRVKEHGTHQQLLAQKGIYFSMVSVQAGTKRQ

Structure (SMILES)	efflux ratio at 0.1 µM [1]	IC50 [2]	IC50 [3]	CLint scaled [4]	further results
Cc1cnc2c(c1)CN(C(=O)[C@H]1CC[C@H](OC(C)C)CC1)c1cc(N3CC4CCC3CO4)ccc1N2 (some centres not stated)	2.2	113 nM	456 nM		
CC(C)O[C@H]1CC[C@H](C(=O)N2Cc3cccnc3Nc3ccc(N4C[C@@H]5C[C@H]4CO5)cc32)CC1			60.6 nM	34 mL/min/kg	
CC(C)O[C@H]1CC[C@H](C(=O)N2Cc3cc(S(C)(=O)=O)cnc3Nc3ccc(N4CC5CCC4CO5)cc32)CC1 (some centres not stated)		11200 nM	> 10000 nM		
CC(C)O[C@H]1CC[C@H](C(=O)N2Cc3nccnc3Nc3ccc(C4CCOCC4)cc32)CC1	1.4	22.4 nM	146 nM	92 mL/min/kg	
CC(C)O[C@H]1CC[C@H](C(=O)N2Cc3cccnc3Nc3ccc(N4CC5CCC4CO5)c(F)c32)CC1 (some centres not stated)	3.1		205 nM	210 mL/min/kg	
CC(C)O[C@H]1CC[C@H](C(=O)N2Cc3cc(Cl)cnc3Nc3ccc(N4CC5CCC4CO5)cc32)CC1 (some centres not stated)		28.7 nM	95.9 nM		efflux ratio at 0.1 µM [5]: 4.6
CC(C)O[C@H]1CC[C@H](C(=O)N2Cc3cccnc3Nc3ccc(N4C[C@H]5CC[C@@H]4CO5)cc32)OC1		21.6 nM	17.8 nM	21 mL/min/kg	IC50 [6]: > 50000 nM; IC50 [7]: 1000 nM; IC50 [8]: 18000 nM; IC50 [9]: > 50000 nM
CC(C)O[C@H]1CC[C@H](C(=O)N2Cc3cccnc3Nc3cnc(C4COCCO4)cc32)CC1 (some centres not stated)	3.7	181 nM	581 nM	20 mL/min/kg	
COC1C[C@H]2CC[C@@H](C1)N2c1ccc2c(c1)N(C(=O)C1CCN(CC(F)(F)F)CC1)Cc1cccnc1N2 (some centres not stated)		15.6 nM	61 nM		
CC(C)O[C@H]1CC[C@H](C(=O)N2Cc3cccnc3Nc3ccc(N4CC5(CCCOC5)C4)cc32)CC1			119 nM		
CC(C)O[C@H]1CC[C@H](C(=O)N2c3cc(N4C[C@@H]5C[C@H]4CO5)ccc3Nc3ncccc3C2C)CC1 (some centres not stated)	3.4	25.3 nM	88.6 nM	143 mL/min/kg	
O=C(C1CCc2ccccc2CC1)N1Cc2cccnc2Nc2ccc(N3CCOCC3)cc21	1.7	> 50000 nM	43 nM	1500 mL/min/kg	IC50 [6]: > 5000 nM; IC50 [7]: > 5000 nM; IC50 [8]: 3200 nM
CC(C)O[C@H]1CC[C@H](C(=O)N2Cc3cccnc3Nc3cnn(CC4CCOCC4)c32)CC1		1390 nM	5020 nM		
O=C(C1CCN(CC(F)(F)F)CC1)N1Cc2cc(F)cnc2Nc2ccc(N3C[C@@H]4C[C@H]3CO4)cc21	2.2	8.7 nM	42.4 nM	33 mL/min/kg	
CC(C)O[C@H]1CC[C@H](C(=O)N2Cc3cncnc3Nc3ccc(N4C[C@@H]5C[C@H]4CO5)cc32)CC1	8.1	197 nM	810 nM	177 mL/min/kg	
CC(C)O[C@H]1CC[C@H](C(=O)N2Cc3cccnc3Nc3ccc(N4CC5CCC4CO5)cc32)CC1 (some centres not stated)	3.6	11 nM	17.2 nM		
CC(C)O[C@H]1CC[C@H](C(=O)N2Cc3cc(F)cnc3Nc3ccc(N4CC5CCC4CO5)cc32)CC1 (some centres not stated)	2.9	21.2 nM	18.2 nM		
CC(C)O[C@H]1CC[C@H](C(=O)N2Cc3cccnc3Nc3ccc(N4CCOCC4)cc32)CC1		34.9 nM	64.4 nM		
CC(C)O[C@H]1CC[C@H](C(=O)N2Cc3cccnc3Nc3ccc(C4COCCO4)cc32)OC1 (some centres not stated)	1.1		88.5 nM	34 mL/min/kg	Activity [10]: 7%
CC(C)O[C@H]1CC[C@H](C(=O)N2Cc3cc(F)cnc3Nc3ccc(N4C[C@H]5CC[C@@H]4CO5)cc32)OC1	1.4	11 nM	8.1 nM	22 mL/min/kg	
CC(C)O[C@H]1CC[C@H](C(=O)N2Cc3cccnc3Nc3cc(F)c(N4CC5CCC4CO5)cc32)CC1 (some centres not stated)	2.5		36.2 nM	124 mL/min/kg	
CC(C)O[C@H]1CC[C@H](C(=O)N2Cc3cccnc3Nc3cc(F)c(C4COCCO4)cc32)OC1 (some centres not stated)	1.2	32.5 nM	53.6 nM	58 mL/min/kg	logD [11]: 2.67; solubility [12]: 143 µM (≈ 67.4 µg/mL); Papp [13]: 38.7 ×10⁻⁶ cm/s; half-life [14]: 6 h; half-life [15]: 1.1 h; clearance [16]: 26 mL/min/kg; Vd [17]: 3.7 L/kg; Activity [10]: 1%; solubility [18]: 154 µM (≈ 72.6 µg/mL); Vd [19]: 5.1 L/kg; solubility [20]: 123 µM (≈ 58 µg/mL); clearance [21]: 69 mL/min/kg; bioavailability [22]: 77%; bioavailability [23]: 100%
CC(C)O[C@H]1CC[C@H](C(=O)N2Cc3cc(F)cnc3Nc3ccc(C4COCCO4)cc32)OC1 (some centres not stated)	0.9	24.4 nM	56.9 nM	50 mL/min/kg	Activity [10]: 12%
CC(C)O[C@H]1CC[C@H](C(=O)N2Cc3cc(F)cnc3Nc3ccc(-c4cnn(C)c4)cc32)OC1	1.2	4.9 nM	18.3 nM	51 mL/min/kg	
CC(C)O[C@H]1CC[C@H](C(=O)N2Cc3cccnc3Nc3cnc(N4C[C@@H]5C[C@H]4CO5)cc32)CC1	6.6	116 nM	261 nM	64 mL/min/kg	
